Measured values from ChEMBL document CHEMBL5096186, “Design, Synthesis, and Biological Evaluation of Novel Pyrimido[4,5-b]indole Derivatives Against Gram-Negative Multidrug-Resistant Pathogens” (J Med Chem, 2021).
Converted amounts (≈) assume the structure as drawn. Values belong to the compound of their own block, whether it stands above or below them.

Columns and labels:
Escherichia coli [1] = assay: Antibacterial activity against ESBL-producing Escherichia coli ATCC 35218 strains 15 1 to 3 assessed as reduction in bacterial growth incubated for 18 to 20 hrs by CLSI based microdilution method; format: functional; details: time 18-20 hrs
Outline: (§1)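 CLSI broth microdilution. Compounds in DMSO (levofloxacin and meropenem in water), serial twofold dilutions in broth, 64 to 0.008 μg/mL. […] Results reported as MIC ranges across strains.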

Escherichia coli [2] = assay: Antibacterial activity against Escherichia coli ATCC 35218 strains 15 1 to 3 assessed as reduction in bacterial growth incubated for 18 to 20 hrs by CLSI based microdilution method; format: functional; details: time 18-20 hrs; outline: as §1
[3] = biological target: hERG (KCNH2) potassium channel (Homo sapiens, UniProt Q12809); assay: Inhibition of hERG potassium channel assessed as maximum inhibition rate at 40 uM at -80 mV holding potential incubated for 120 seconds by whole cell-automated voltage clamp analysis assay relative to control; format: toxicity; details: time 120 sec
Outline: (§2)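 Automated whole-cell patch clamp, holding potential −80 mV. Voltage protocol applied every 20 s. Baseline set with external solution containing 0.1% DMSO and stabilised 3 min. Compound applied until steady state, at least 3 min, then washout. Maximum tested concentration 40 μM, or 3 μM for cisapride as positive control.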

Pseudomonas aeruginosa [4] = assay: Antibacterial activity against multidrug resistant Pseudomonas aeruginosa strains 15 1 to 3 assessed as reduction in bacterial growth incubated for 18 to 20 hrs by CLSI based microdilution method; format: functional; details: time 18-20 hrs
Outline: (§3)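 Broth microdilution per CLSI. Compounds dissolved in DMSO (levofloxacin and meropenem in water) as 64 μg/mL stock, then serial twofold dilutions in broth giving 64 to 0.008 μg/mL. […] Clinical isolates tested as several strains per group; racemic GP-1 served as positive control; values given as MIC ranges.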

[5] = biological target: Voltage-gated inwardly rectifying potassium channel KCNH2 (Homo sapiens, UniProt Q12809); assay: Inhibition of hERG potassium channel assessed as […] at -80 mV holding potential incubated for 120 seconds by whole cell-automated voltage clamp analysis assay; format: toxicity; outline: as §2
Staphylococcus aureus [6] = assay: Antibacterial activity against methicillin-sensitive Staphylococcus aureus strains 15 1 to 4 assessed as reduction in bacterial growth incubated for 18 to 20 hrs by CLSI based microdilution method; format: functional; details: time 18-20 hrs; outline: as §3
[7] = system: Staphylococcus epidermidis; assay: Antibacterial activity against methicillin-sensitive Staphylococcus epidermidis strains 15 1 to 4 assessed as reduction in bacterial growth incubated for 18 to 20 hrs by CLSI based microdilution method; format: functional; details: time 18-20 hrs; outline: as §3
Pseudomonas aeruginosa [8] = assay: Antibacterial activity against wild type Pseudomonas aeruginosa ATCC 27853 assessed as reduction in bacterial growth incubated for 18 to 20 hrs by CLSI based microdilution method; format: functional; details: time 18-20 hrs; outline: as §1
Acinetobacter baumannii [9] = assay: Antibacterial activity against wild type Acinetobacter baumannii NCTC 13304 assessed as reduction in bacterial growth incubated for 18 to 20 hrs by CLSI based microdilution method; format: functional; details: time 18-20 hrs; outline: as §3
Escherichia coli [10] = assay: Antibacterial activity against ESBL-producing multidrug resistant Escherichia coli assessed as reduction in bacterial growth incubated for 18 to 20 hrs by CLSI based microdilution method; format: functional; details: time 18-20 hrs; outline: as §3
Escherichia coli [11] = assay: Antibacterial activity against multidrug resistant wild type Escherichia coli ATCC BAA-2340 assessed as reduction in bacterial growth incubated for 18 to 20 hrs by CLSI based microdilution method; format: functional; details: time 18-20 hrs; outline: as §3
Pseudomonas aeruginosa [12] = assay: Antibacterial activity against IMP4-producing multidrug resistant Pseudomonas aeruginosa assessed as reduction in bacterial growth incubated for 18 to 20 hrs by CLSI based microdilution method; format: functional; details: time 18-20 hrs; outline: as §3
Klebsiella pneumoniae [13] = assay: Antibacterial activity against KPC2-producing multidrug resistant Klebsiella pneumoniae assessed as reduction in bacterial growth incubated for 18 to 20 hrs by CLSI based microdilution method; format: functional; details: time 18-20 hrs; outline: as §3
Klebsiella pneumoniae [14] = assay: Antibacterial activity agains wild type Klebsiella pneumoniae ATCC BAA-2470 assessed as reduction in bacterial growth incubated for 18 to 20 hrs by CLSI based microdilution method; format: functional; details: time 18-20 hrs; outline: as §3
Klebsiella pneumoniae [15] = assay: Antibacterial activity agains wild type Klebsiella pneumoniae ATCC BAA-1705 assessed as reduction in bacterial growth incubated for 18 to 20 hrs by CLSI based microdilution method; format: functional; details: time 18-20 hrs; outline: as §1
Escherichia coli [16] = assay: Antibacterial activity against multidrug resistant wild type Escherichia coli NCTC 13353 assessed as reduction in bacterial growth incubated for 18 to 20 hrs by CLSI based microdilution method; format: functional; details: time 18-20 hrs; outline: as §3
Acinetobacter baumannii [17] = assay: Antibacterial activity agains OXA23-producing multidrug resistant Acinetobacter baumannii assessed as reduction in bacterial growth incubated for 18 to 20 hrs by CLSI based microdilution method; format: functional; details: time 18-20 hrs; outline: as §3
[18] = Metabolic stability in human liver microsome assessed as metabolic bioavailability at 0.1 uM in presence of NADPH incubated upto 60 mins by LC-MS/MS analysis; format: ADME; details: liver microsomes
Outline: (§4)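 Compound at 0.1 μM final, in 0.01% DMSO with 0.005% BSA. Incubated with rat or human liver microsomes at 0.33 mg/mL in 0.1 M Tris-HCl, pH 7.4, with 5 mM MgCl₂ and 1 mM NADPH, at 37 °C. Samples at 0, 7, 17, 30 and 60 min quenched with cold methanol and analysed by LC-MS/MS. Half-life, Cl_int and MF% derived as previously described.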

[19] = Metabolic stability in human liver microsome assessed as intrinsic clearance at 0.1 uM in presence of NADPH incubated upto 60 mins by LC-MS/MS analysis; format: ADME; details: microsomes, 1 h; outline: as §4
[20] = Metabolic stability in human liver microsome assessed as elimination half life at 0.1 uM in presence of NADPH incubated upto 60 mins by LC-MS/MS analysis; format: ADME; details: liver microsomes, read-out: beta t1/2; outline: as §4
[21] = Metabolic stability in rat liver microsome assessed as elimination half life at 0.1 uM in presence of NADPH incubated upto 60 mins by LC-MS/MS analysis; format: ADME; details: liver microsomes, read-out: beta t1/2; outline: as §4
[22] = Metabolic stability in rat liver microsome assessed as intrinsic clearance at 0.1 uM in presence of NADPH incubated upto 60 mins by LC-MS/MS analysis; format: ADME; details: microsomes, 1 h; outline: as §4
[23] = Metabolic stability in rat liver microsome assessed as metabolic bioavailability at 0.1 uM in presence of NADPH incubated upto 60 mins by LC-MS/MS analysis; format: ADME; details: liver microsomes; outline: as §4
Staphylococcus aureus [24] = assay: Antibacterial activity against methicillin-resistant Staphylococcus aureus strains 15 1 to 4 assessed as reduction in bacterial growth incubated for 18 to 20 hrs by CLSI based microdilution method; format: functional; details: time 18-20 hrs; outline: as §3

Sequence of Voltage-gated inwardly rectifying potassium channel KCNH2 (Q12809 whole entry): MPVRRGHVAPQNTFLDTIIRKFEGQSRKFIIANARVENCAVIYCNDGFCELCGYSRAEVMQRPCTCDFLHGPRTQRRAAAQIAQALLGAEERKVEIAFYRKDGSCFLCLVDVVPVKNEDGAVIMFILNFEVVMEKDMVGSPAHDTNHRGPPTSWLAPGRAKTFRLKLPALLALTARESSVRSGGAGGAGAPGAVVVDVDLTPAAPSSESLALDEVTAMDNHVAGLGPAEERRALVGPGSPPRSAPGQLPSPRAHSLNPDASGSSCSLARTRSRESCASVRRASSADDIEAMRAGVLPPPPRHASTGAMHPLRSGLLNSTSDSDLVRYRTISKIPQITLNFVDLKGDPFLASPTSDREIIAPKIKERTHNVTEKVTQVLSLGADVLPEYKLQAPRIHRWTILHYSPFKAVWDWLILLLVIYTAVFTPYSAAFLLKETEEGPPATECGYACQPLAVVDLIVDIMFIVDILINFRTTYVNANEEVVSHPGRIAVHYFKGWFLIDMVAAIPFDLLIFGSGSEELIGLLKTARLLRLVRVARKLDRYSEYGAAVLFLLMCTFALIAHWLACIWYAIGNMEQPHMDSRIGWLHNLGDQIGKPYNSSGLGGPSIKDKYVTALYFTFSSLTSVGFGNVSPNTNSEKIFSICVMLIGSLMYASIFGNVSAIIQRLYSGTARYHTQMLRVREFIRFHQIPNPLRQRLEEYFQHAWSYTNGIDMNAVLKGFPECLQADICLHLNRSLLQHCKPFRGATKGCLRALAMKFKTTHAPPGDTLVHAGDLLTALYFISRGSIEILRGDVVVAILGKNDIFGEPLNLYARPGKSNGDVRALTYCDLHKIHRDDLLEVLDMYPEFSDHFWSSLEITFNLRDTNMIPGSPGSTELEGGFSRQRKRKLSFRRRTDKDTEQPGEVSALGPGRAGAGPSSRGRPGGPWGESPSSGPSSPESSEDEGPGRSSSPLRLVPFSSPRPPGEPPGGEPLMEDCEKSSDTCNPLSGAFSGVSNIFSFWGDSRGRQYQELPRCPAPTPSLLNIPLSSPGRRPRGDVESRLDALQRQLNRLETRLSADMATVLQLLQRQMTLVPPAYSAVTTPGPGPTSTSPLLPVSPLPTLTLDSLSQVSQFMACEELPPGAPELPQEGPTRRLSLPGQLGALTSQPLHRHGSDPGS
Sequence of hERG (KCNH2) potassium channel (Q12809 whole entry): as above

MIC (Escherichia coli [1]): 0.25 µg/mL (≈ 0.527 µM)
MIC (Escherichia coli [2]): 0.25 µg/mL (≈ 0.527 µM)
SMILES: CCC(CO)=C1CN(c2nc(Oc3cnc4ccnn4c3)nc3[nH]c4c(NC)cc(F)cc4c23)C1

SMILES: CNc1cc(F)cc2c1[nH]c1nc(Oc3cnc(C)nc3)nc(N3CC(=C(C)CN)C3)c12
inhibition at 2 min, 40 µM [3]: 4.8%
MIC (Pseudomonas aeruginosa [4]): > 4 µg/mL
IC50 [5]: > 40 µM
MIC (Escherichia coli [1]): 2 µg/mL (≈ 4.6 µM)
MIC (Escherichia coli [2]): 0.06 µg/mL (≈ 0.138 µM)
MIC (Staphylococcus aureus [6]): < 0.008 µg/mL
MIC [7]: < 0.008 µg/mL

SMILES: C[C@@H](O)[C@H]1C(=O)N2C(C(=O)O)=C(S[C@@H]3CN[C@H](C(=O)N(C)C)C3)[C@H](C)[C@H]12 [MEROPENEM]
MIC (Pseudomonas aeruginosa [8]): 1 µg/mL (≈ 2.61 µM)
MIC (Acinetobacter baumannii [9]): > 32 µg/mL
MIC (Escherichia coli [10]): 0.25 µg/mL (≈ 0.652 µM)
MIC (Escherichia coli [11]): 4 µg/mL (≈ 10.4 µM)
MIC (Pseudomonas aeruginosa [12]): 8 µg/mL (≈ 20.9 µM)
MIC (Klebsiella pneumoniae [13]): ≥ 64 µg/mL
MIC (Klebsiella pneumoniae [14]): 16 µg/mL (≈ 41.7 µM)
MIC (Klebsiella pneumoniae [15]): 16 µg/mL (≈ 41.7 µM)
MIC (Escherichia coli [16]): 0.06 µg/mL (≈ 0.156 µM)
MIC (Acinetobacter baumannii [17]): > 32 µg/mL

SMILES: [2H]C([2H])([2H])Nc1cc(F)cc2c1[nH]c1nc(Oc3cnc(C)nc3)nc(N3CC(=C(CC)CN)C3)c12
MIC (Pseudomonas aeruginosa [8]): 2 µg/mL (≈ 4.43 µM)
MIC (Acinetobacter baumannii [9]): 0.25 µg/mL (≈ 0.554 µM)
MIC (Escherichia coli [10]): 0.5 µg/mL (≈ 1.11 µM)
MIC (Escherichia coli [11]): 0.25 µg/mL (≈ 0.554 µM)
Fh at 1 h, 0.1 µM [18]: 49.6%
MIC (Pseudomonas aeruginosa [12]): 4 µg/mL (≈ 8.86 µM)
CLH [19]: 20 mL/min/g
half-life at 0.1 µM [20]: 1.75 h
MIC (Klebsiella pneumoniae [13]): 1 µg/mL (≈ 2.21 µM)
half-life at 0.1 µM [21]: 0.548 h
MIC (Klebsiella pneumoniae [14]): 2 µg/mL (≈ 4.43 µM)
MIC (Klebsiella pneumoniae [15]): 4 µg/mL (≈ 8.86 µM)
MIC (Escherichia coli [16]): 0.125 µg/mL (≈ 0.277 µM)
MIC (Acinetobacter baumannii [17]): 0.25 µg/mL (≈ 0.554 µM)
CLH [22]: 63.9 mL/min/g
Fh at 1 h, 0.1 µM [23]: 41%

SMILES: CCC(CN)=C1CN(c2nc(NS(C)(=O)=O)nc3[nH]c4c(NC)cc(F)cc4c23)C1
MIC (Pseudomonas aeruginosa [4]): > 16 µg/mL
MIC (Escherichia coli [1]): > 16 µg/mL
MIC (Escherichia coli [2]): > 16 µg/mL
MIC (Staphylococcus aureus [6]): > 16 µg/mL
MIC [7]: > 16 µg/mL

SMILES: CNc1cc(F)cc2c1[nH]c1nc(Oc3cnc(C)nc3)nc(N3CCC(=C(F)CN)CC3)c12
MIC (Staphylococcus aureus [24]): 0.015 µg/mL (≈ 0.0322 µM)
inhibition at 2 min, 40 µM [3]: 70.4%
MIC (Pseudomonas aeruginosa [4]): > 8 µg/mL
IC50 [5]: 18.4 µM
MIC (Escherichia coli [1]): 0.5 µg/mL (≈ 1.07 µM)
MIC (Escherichia coli [2]): 0.06 µg/mL (≈ 0.129 µM)
MIC (Staphylococcus aureus [6]): 0.015 µg/mL (≈ 0.0322 µM)
MIC [7]: < 0.008 µg/mL

SMILES: CNc1cc(F)cc2c1[nH]c1nc(Oc3cnc(C)nc3)nc(N3CC/C(=C(/F)CN)C3)c12
MIC (Staphylococcus aureus [24]): 0.008 µg/mL (≈ 0.0177 µM)
MIC (Pseudomonas aeruginosa [4]): 2 µg/mL (≈ 4.42 µM)
MIC (Escherichia coli [1]): 0.125 µg/mL (≈ 0.276 µM)
MIC (Escherichia coli [2]): 0.06 µg/mL (≈ 0.133 µM)
MIC (Staphylococcus aureus [6]): < 0.008 µg/mL
MIC [7]: < 0.008 µg/mL

SMILES: CCC(CN)=C1CN(c2nc(Oc3cnc(C(C)(C)O)nc3)nc3[nH]c4c(NC)cc(F)cc4c23)C1
MIC (Pseudomonas aeruginosa [4]): > 16 µg/mL
MIC (Escherichia coli [1]): 1 µg/mL (≈ 2.03 µM)
MIC (Escherichia coli [2]): 0.5 µg/mL (≈ 1.02 µM)
MIC (Staphylococcus aureus [6]): < 0.008 µg/mL
MIC [7]: < 0.008 µg/mL

MIC (Escherichia coli [1]): > 64 µg/mL
MIC (Escherichia coli [2]): > 64 µg/mL
SMILES: CCC(CO)=C1CN(c2nc(C(=O)Nc3cnc(C)nc3)nc3[nH]c4c(NC)cc(F)cc4c23)C1

SMILES: CCC(CN)=C1CN(c2nc(S(C)(=O)=O)nc3[nH]c4c(NC)cc(F)cc4c23)C1
MIC (Pseudomonas aeruginosa [4]): > 16 µg/mL
MIC (Escherichia coli [1]): > 16 µg/mL
MIC (Escherichia coli [2]): > 16 µg/mL
MIC (Staphylococcus aureus [6]): > 16 µg/mL
MIC [7]: > 16 µg/mL

SMILES: CCC(CN)=C1CN(c2nc(Oc3cnc(C4CC4)nc3)nc3[nH]c4c(NC)cc(F)cc4c23)C1
inhibition at 2 min, 40 µM [3]: 62%
MIC (Pseudomonas aeruginosa [4]): 0.5 µg/mL (≈ 1.05 µM)
IC50 [5]: 23.4 µM
MIC (Escherichia coli [1]): 0.03 µg/mL (≈ 0.0632 µM)
MIC (Escherichia coli [2]): 0.015 µg/mL (≈ 0.0316 µM)
MIC (Staphylococcus aureus [6]): < 0.008 µg/mL
MIC [7]: < 0.008 µg/mL

SMILES: [2H]C([2H])([2H])Nc1cc(F)cc2c1[nH]c1nc(Oc3cnc(C)nc3)nc(N3CC(=C(C)[C@H](C)N)C3)c12
MIC (Pseudomonas aeruginosa [8]): 2 µg/mL (≈ 4.43 µM)
MIC (Acinetobacter baumannii [9]): 0.5 µg/mL (≈ 1.11 µM)
MIC (Escherichia coli [10]): 0.5 µg/mL (≈ 1.11 µM)
MIC (Escherichia coli [11]): 0.5 µg/mL (≈ 1.11 µM)
MIC (Pseudomonas aeruginosa [12]): 8 µg/mL (≈ 17.7 µM)
MIC (Klebsiella pneumoniae [13]): 2 µg/mL (≈ 4.43 µM)
MIC (Klebsiella pneumoniae [14]): 2 µg/mL (≈ 4.43 µM)
MIC (Klebsiella pneumoniae [15]): 8 µg/mL (≈ 17.7 µM)
MIC (Escherichia coli [16]): 0.125 µg/mL (≈ 0.277 µM)
MIC (Acinetobacter baumannii [17]): 0.5 µg/mL (≈ 1.11 µM)
